Reference: ChEMBL document CHEMBL4038305, “Benzoxaborole Antimalarial Agents. Part 5. Lead Optimization of Novel Amide Pyrazinyloxy Benzoxaboroles and Identification of a Preclinical Candidate” (J Med Chem, 2017)

Columns and labels:
Lymphocyte [1] = experiment: Genotoxicity in human lymphocytes at 0.5 to 355 ug/mL after 3 hrs in presence of rat liver S9 fraction by micronucleus assay; type: toxicity, cell-based; conditions: s9, 3 h
Plasmodium berghei [2] = experiment: Antimalarial activity against Plasmodium berghei infected in Swiss Webster mouse assessed as mouse survival rate at 11 mg/kg administered once daily via oral gavage for 4 consecutive days beginning 1 hr after infection measured on day 10 post infection relative to control; type: functional
Procedure, shortened: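 Mice given an intraperitoneal injection of P. berghei-infected erythrocytes taken from a previously infected animal. Oral dosing once daily for 4 consecutive days, starting 1 h after infection. Vehicle: polyethylene glycol 300/propylene glycol/water (weight ratio 55/25/20). Percent survival recorded daily from day 4 to day 20. Chloroquine 30 mg/kg and vehicle-only groups served as controls.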

[3] = AUC (0 to infinity) in Beagle dog at 5 mg/kg, iv by HPLC/MS analysis; type: ADME, organism-based, Canis lupus familiaris; parameters: dose 5 mg/kg, time infinity, route intravenous; conditions: in vivo
Escherichia coli = experiment: Genotoxicity in Escherichia coli WP2uvrA assessed as number of revertants per plate at 1500 ug/plate in presence of rat liver S9 fraction by Ames test (reference value: 42 +/- 6); type: toxicity
Lymphocyte [4] = experiment: Genotoxicity in human lymphocytes assessed as replication index at 355.15 ug/mL after 3 hrs in presence of rat liver S9 fraction by micronucleus assay relative to control; type: toxicity, cell-based; conditions: s9, 3 h
Procedure, shortened: (§1)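 Human lymphocytes exposed for 3 h with or without rat liver S9, or 28 h without S9, with 1% DMSO as vehicle control. Replication index = (binucleated + 2 × multinucleated cells)/total cells. Cytotoxicity (%) = 100 − (RI treated/RI vehicle) × 100.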

Lymphocyte [5] = experiment: Genotoxicity in human lymphocytes assessed as replication index at 355.15 ug/mL after 3 hrs in absence of rat liver S9 fraction by micronucleus assay relative to control; type: toxicity, cell-based; procedure, shortened: as §1
Lymphocyte [6] = experiment: Genotoxicity in human lymphocytes assessed as replication index at 160 ug/mL after 3 hrs in absence of rat liver S9 fraction by micronucleus assay relative to control; type: toxicity, cell-based; procedure, shortened: as §1
Plasmodium falciparum [7] = experiment: Antimalarial activity against Plasmodium falciparum HB3 infected in human erythrocytes assessed as reduction in [3H]-hypoxanthine incorporation preincubated for 24 hrs followed by [3H]-hypoxanthine addition measured after 24 hrs by scintillation counting method; type: functional, cell-based
Lymphocyte [8] = experiment: Genotoxicity in human lymphocytes assessed as increase in frequency of micronucleated cells at 355.15 ug/mL after 3 hrs in presence of rat liver S9 fraction by micronucleus assay (reference value: 0.63%); type: toxicity, cell-based; conditions: s9, 3 h
Plasmodium falciparum [9] = experiment: Antimalarial activity against intraerythrocytic stage of Plasmodium falciparum assessed as time required for maximal killing effect at 100 times IC50 preincubated for 24 hrs followed by [3H]-hypoxanthine addition measured after 24 hrs by scintillation counting method; type: functional
Procedure, shortened: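 In vitro P. falciparum parasite reduction ratio assay run at 10×, 30× and 100× IC50. Derived parameters: lag phase (time to maximal killing), PRR (parasites killed per life cycle) and PCT99.9% (time to clear 99.9% of the initial parasite population).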

Rattus norvegicus = experiment: Genotoxicity in rat assessed as change in polychromatic erythrocytes in bone marrow at 500 mg/kg administered via oral gavage measured after 24 hrs post dose by micronucleus assay relative to control; type: toxicity, organism-based; conditions: in vivo
Plasmodium berghei [10] = experiment: Antimalarial activity against Plasmodium berghei infected in Swiss Webster mouse assessed as mouse survival rate at 3 mg/kg administered once daily via oral gavage for 4 consecutive days beginning 1 hr after infection measured on day 5 post infection relative to control; type: functional
Procedure, shortened: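 P. berghei-infected erythrocytes taken from a previously infected mouse were injected intraperitoneally. Oral dosing, once daily for 4 consecutive days, began 1 h after infection, in polyethylene glycol 300/propylene glycol/water (55/25/20 by weight). Chloroquine at 30 mg/kg was the positive control, with a vehicle-only group. Percent survival was recorded daily from day 4 to day 20.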

Question: With Cc1c(Oc2cnc(C(=O)NCCO)cn2)ccc2c1B(O)OC2 as the molecule, how does the Activity (Lymphocyte [1]) read?
Answer: Non-Toxic

Question: For Cc1c(Oc2cnc(C(=O)N3CC(O)(C(C)C)C3)cn2)ccc2c1B(O)OC2, which survival at 11 mg/kg (Plasmodium berghei [2]) is on record?
Answer: 20%

Question: Which AUC(0-inf) [3] does the source give for Cc1c(Oc2cnc(C(=O)N3CC(C)(O)C3)cn2)ccc2c1B(O)OC2 here?
Answer: 168 µg·h/mL

Question: And the Activity (Escherichia coli)?
Answer: 26

Question: What about the Activity (Lymphocyte [4]) of the same molecule?
Answer: 7%

Question: What about the Activity (Lymphocyte [5]) of the same molecule?
Answer: 7%

Question: And the Activity (Lymphocyte [6])?
Answer: 2%

Question: And the IC50 (Plasmodium falciparum [7])?
Answer: 80 nM

Question: What about the Activity (Lymphocyte [8]) of the same molecule?
Answer: 0.73%

Question: What about the Time (Plasmodium falciparum [9]) of the same molecule?
Answer: 0 h

Question: And the Activity (Rattus norvegicus)?
Answer: -4%

Question: With Cc1c(Oc2cnc(C(=O)NC(C)CO)cn2)ccc2c1B(O)OC2 (configuration not stated) as the molecule, how does the survival at 3 mg/kg (Plasmodium berghei [10]) read?
Answer: 60%
